Experimental data from article PMC11025564 (The journal of physical chemistry. B, 2018).

Test system: integrin αIIbβ3 TM complex
Format: binding, Human
Details: ITC, 28 °C, same bicelles
How it was run: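 β3 TM peptide (10 μM in cell) titrated with αIIb TM peptide in 10 s injections until saturation. Medium: 43 mM DHPC, 17 mM POPC, 25 mM sodium phosphate, pH 7.4, with 9 mM free DHPC. Heats of dilution of both peptides were subtracted. ΔH° and mole-fraction K_XY were fitted with 1:1 stoichiometry fixed. Peptide amounts were set by UV absorbance.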

αIIb + β3: Human integrin αIIb(A958-P998) and β3(P685-F727) TM peptides incorporating β3(C687S), recombinantly produced; wild-type pair
ΔG° (ΔG° = −RT ln KXY): -4.84 ± 0.01 kcal/mol
TΔS° (ΔS° = (ΔH° − ΔG°)/T): -11.1 ± 0.1 kcal/mol
